# Insulin prom inh: TRM-6 insulin promoter activity inhibition | TRM-6 cells (human fetal islet line), insulin promoter-eGFP reporter, imaging; reporter expression induced with tamoxifen | AID 1273 | inhibition, % at 2 µM | 130,000 tested, 0.9% active;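 active = inhibition above the mean plus 3 SD, with well images judged a real hit on visual review, cut at about 60% in these data, passing the limit was not always enough; inconclusive = inhibition over the cutoff but images rejected on review; inactive = inhibition not above the cutoff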
# bCat nuc transl: alters nuclear translocation of beta-catenin in HeLa cells | 190,000 tested, 0.3% active | AID 1665 | immunofluorescence imaging | nuclear translocation activity, % at 5 µM;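 active = nuclear translocation activity above 50% at 5 µM, with a well cell count of 50 or more; inconclusive = wells under 50 cells across six images, flagged as toxic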;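 note: per-cell ratio of nuclear to cytoplasmic median beta-catenin stain intensity; plate controls were DMSO negative control for no effect and GSK-3 inhibitor IX positive control for full effect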
#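 System: Human HeLa cells, endogenous beta-catenin | Compound dosing: 5 µM primary, 0.02–20 µM confirmation | Timing: 24 h compound exposure at 37°C, 5% CO2 | Measured by: Fluorescence imaging of beta-catenin antibody stain plus DAPI | Read-out basis: % activation of per-cell nuclear versus cytoplasmic median beta-catenin signal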
# ROMK primary: modulators of human ROMK potassium channel | P48048 | Tet-inducible ROMK, thallium flux fluorescence; actives lie on both sides | B-score at 10 µM | 130,000 tested, 2% active | AID 1918;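 active = signal ratio slope over the read window, or its plate-corrected B-score, at least 3 SD from the plate mean, either direction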;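 note: B-score of the F/F0 ratio slope over 7 to 12 s after thallium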
# Target sequence (P48048 whole entry, looked up): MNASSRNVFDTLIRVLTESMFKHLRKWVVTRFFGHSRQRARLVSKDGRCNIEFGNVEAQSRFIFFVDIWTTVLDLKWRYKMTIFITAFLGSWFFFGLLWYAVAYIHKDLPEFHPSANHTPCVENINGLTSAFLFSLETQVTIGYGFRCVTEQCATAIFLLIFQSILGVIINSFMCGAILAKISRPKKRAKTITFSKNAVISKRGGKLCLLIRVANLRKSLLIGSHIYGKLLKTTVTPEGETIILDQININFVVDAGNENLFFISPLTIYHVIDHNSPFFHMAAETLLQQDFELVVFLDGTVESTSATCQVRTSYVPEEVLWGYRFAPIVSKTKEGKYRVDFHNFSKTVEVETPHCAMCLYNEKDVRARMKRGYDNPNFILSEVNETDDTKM
# MT stabilizer: microtubule stabilizers in HeLa cells. HeLa tubulin immunostaining HCS, 24 h; share of cells brighter than vehicle mean+2SD. % tubulin-high responders, % at 10 µM. 200,000 tested, 0.83% active;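 active = plate Z-score above 3 for both tubulin-high and condensed-nucleus cell shares, with cell loss under 80%, at 10 µM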;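 note: anti alpha tubulin signal scored within the nucleus-defined area of each cell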
# HSV augment: increases HSV replication in cells | HSV replication augmentation in cells, fold increase | maximum fold increase | 220,000 tested, 0.005% active | AID 1956; in the data active = maximum fold increase above about 1.5; inconclusive = no clear call, values can overlap the other calls; tested in PC3 cells
# ROMK hit retest: confirmation of human ROMK potassium channel modulators. shares compounds with ROMK primary. normalized thallium flux (F/F0 slope) at 10 µM. ROMK thallium flux, fluorescence ratio; active compounds read low. 3,000 tested, 54% active;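 active = Flux at 10 µM at least 3 SD below or above vehicle control mean in one or both replicates; inconclusive = no clear call, values can overlap the other calls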
# The depositor's hits bear a star; i = inactive; ? = inconclusive; . = not tested or not shown. This is a sample that favours compounds with a hit; in the whole collection about 2.4% have one here.
SMILES,Insulin prom inh,bCat nuc transl,ROMK primary,MT stabilizer,HSV augment,ROMK hit retest
CCCCCC[N+](C)(C)CC/C=C1/c2ccccc2Sc2ccc(Cl)cc21,.,-1,.,.,i,0.045*
COc1ccc(S(=O)(=O)NCc2ccccc2Cl)cc1OC,-19,3,.,3,i,0.076
O=C(CCC1CCCN(C(=O)CCN2CCCCC2=O)C1)NCc1ccccc1F (stereo unspecified),30,0,0.012,2,i,.
CCN(CC)CCNC(=O)c1[nH]c2ccc(OCc3ccccc3)cc2c1C,-62,0,-5*,2,i,0.063*
Cc1cc(Cl)n2c(nc3cc(F)c(F)cc32)c1C#N,-118,0,-7.2*,2,i,0.053*
Cc1ccc(C(=O)Nc2c(C)cc(-c3ccccc3)oc2=O)cc1,.,-1,0.98,4,i,.
OC(COC(c1ccc(Cl)cc1)c1ccc(Cl)cc1)CN1CCCC1 (stereo unspecified),-34,-4,-3.9*,1,i,0.057*
O=C(O)c1ccc(CNC(=O)c2ccc(Br)o2)cc1,9,-1,.,6,i,.
CCOC(=O)c1c(CSC(=N)N)n(-c2ccccc2)c2cc(Br)c(OC(C)=O)cc12,.,2,.,.,i,0.058*
CCN1CNC(=S)N(C(C)c2ccccc2)C1 (stereo unspecified),21,-1,-0.21,4,i,.
CCSc1nnc2nc(C)cc(C)n12,46,-3,1.9*,3,i,0.08
COc1ccccc1CNC(=O)CN(CCc1ccccc1)S(C)(=O)=O,.,-1,1.5,5,i,.
O=[N+]([O-])c1ccc2nc(CCCc3nc4ccc([N+](=O)[O-])cc4[nH]3)[nH]c2c1,.,1,-6.9*,2,i,0.027*
Cn1c(=O)c2cc3ccc(Cl)cc3nc2n(C)c1=O,.,0,-0.27,.,i,.
CCOC(=O)c1sc(C)c2c1NC(c1ccc(Cl)cc1)NC2=O (stereo unspecified),15,0,.,2,i,.
CCc1ccc([C@@H]2C[C@H]3CN(Cc4ccccc4OC)C(=O)[C@]34CCCN24)cc1,.,-3,-1.7,2,i,.
Cc1ccc(Cn2ccc(=O)c(Cc3c(Cl)cccc3Cl)c2C)cc1,-13,2,.,2,i,0.049*
Cc1cccc(C(=O)N2CCC(=O)N(C(COCc3cccc(C(F)(F)F)c3)Cc3ccccc3)CC2)c1 (stereo unspecified),-36,.,-3.3*,3,i,0.058*
NC(N)=Nc1nc(-c2ccccc2)c2cc(F)ccc2n1,.,-2,-3.7*,3,i,0.06*
O=C(O)c1ccccc1C1=Nc2ccc(O)cc2Oc2cc(O)ccc21,44,-6,.,2,?,0.054*
CCn1cc(C(=O)N2CCN(c3cccc(Cl)c3)CC2)c2cc(OC)c(OC)cc2c1=O,46,.,1.3*,3,i,0.071
CC(=C\c1ccccc1)/C=C1/SC(=S)N(C(C(=O)O)C(C)C)C1=O (stereo unspecified),.,3,.,3,i,0.089
COc1ccc(CNC(=O)C/C(C)=N/NC(=O)COc2ccccc2)cc1,.,-2,0.003,3,i,.
Cc1cc(C(=O)COc2ccccc2C(N)=O)c(C)n1CC1CCCO1 (stereo unspecified),.,-2,-1.3,8,i,.
O=c1ccn(-c2cccc(C(F)(F)F)c2)nc1-c1ccn(-c2cccc(Cl)c2)n1,-13,0,.,1,i,.
SMILES,Insulin prom inh,bCat nuc transl,ROMK primary,MT stabilizer,HSV augment,ROMK hit retest
COc1cccc(C2=NOC(C(=O)NCc3ccco3)C2)c1 (stereo unspecified),29,.,5*,10,.,0.081
CCOc1cc(NS(=O)(=O)c2ccc(NC(C)=O)cc2)c(OCC)cc1NC(=O)c1cccs1,-17,-4,0.79,2,i,.
Cc1ccccc1OCC(O)Cn1c2ccccc2c2ccccc21 (stereo unspecified),-10,2,.,2,i,.
Cc1ccc(-c2nnc(CSc3nnc(COc4ccccc4)n3-c3ccccc3)o2)cc1,-12,-2,-3.5*,2,i,0.053*
CCOC(=O)N1CCN(CC(=O)Nc2ccc([N+](=O)[O-])cc2C(=O)Nc2ccccc2F)CC1,30,-1,.,3,i,.
C=CCc1c(O)c(CC)cc2c(C)cc(=O)oc12,.,1,0.38,.,i,.
O=S(=O)(Nc1nc2c(s1)CCCC2)c1ccc(Br)cc1,3,8,-3.2*,4,i,0.076
O=C1ON=C(c2cccc([N+](=O)[O-])c2)/C1=C/c1ccc(O)cc1,-33,-1,-4.6*,4,i,0.065*
CCOc1ccc(/C=C/C(=O)c2c(O)c3ccccc3oc2=O)cc1,43,.,.,4,.,0.063*
NNC(=O)c1cc2c(N3CCC(Cc4ccccc4)CC3)ncnc2s1,-33,2,-4.5*,3,i,0.073
O=c1c2cc(Cl)ccc2nc(-c2ccc(Cl)c(Cl)c2)n1O,.,2,.,.,i,0.18*
C/C(=N\NC(=S)Nc1cc(S(=O)(=O)N2CCOCC2)ccc1Cl)c1ccccc1F,-29,-3,-0.24,4,i,.
CCN(CC)c1ccc(N=Cc2ccc(N(CC)CC)cc2O)cc1,43,5,.,1,i,.
CCCNc1nc(Cl)nc(NC(C)(C)C)n1,.,0,-3.8*,4,i,0.053*
O=[n+]1c2c(n([O-])c3cc(F)c(N4CCCC4)cc31)CCCC2,.,-2,-6.3*,3,?,0.043*
S=C(N/N=C/c1ccc2c(c1)OCO2)NC1CC2CCC1C2 (stereo unspecified),.,1,.,.,i,.
Cc1ccc(NC(=O)NC(=O)CSc2nnc(-c3ccc(Cl)cc3Cl)n2N)c(C)c1,.,2,.,4,i,.
COc1ccc(CCN2C(=O)CCC2(C)C(=O)NC2CCCC2)cc1OC (stereo unspecified),.,-1,-0.4,3,i,.
COC(=O)C1C(=O)C2=C(CC1C)NC(C)=C(C(=O)OCCOc1ccccc1)C2c1ccc(C)o1 (stereo unspecified),-8,-1,-4*,3,i,0.066*
CC(C)=CCC/C(C)=C/CCC(C)NCCN1CCNCC1 (stereo unspecified),.,0,-3.3*,3,i,0.054*
COC(=O)CN1C(C)=Nc2ccc(C)cc2C1c1ccccc1 (stereo unspecified),.,2,-0.24,3,i,.
CN(C)n1cnc2ccsc2c1=O,-43,0,1.5,2,i,.
COc1cccc(C(=O)NC(=S)Nn2cnnc2)c1OC,.,-1,0.11,6,i,.
O=C(CN(C1CCCCC1)S(=O)(=O)c1ccc(F)cc1)Nc1ccc2c(c1)OCO2,-6,-2,-3.3*,3,i,0.064*
COc1ccc(Nc2nc(Nc3ccc(OC)cc3)nc(SC3=NCCS3)n2)cc1,19,.,0.077,1,?,.
CCc1ccc(NC(=O)N(CCN2CCOCC2)Cc2ccc3c(c2)CCCN3CC)cc1,8,.,-1.6,3,i,.
CS(=O)(=O)N(CC(=O)Nc1ccccc1C(=O)N1CCCC1)c1ccc2c(c1)OCO2,-38,-1,0.78,2,i,.
CCc1ccc(NC(=O)Cn2nnc(C(=O)NCc3cccs3)c2N)cc1,18,-1,-0.55,3,i,.

# Compound activity as filed in PubChem.
